TNAP act hi DEA = increases human TNAP activity under high phosphate acceptor concentration | 200,000 tested, under 10 active | activation factor at 20 µM | P05186 | purified TNAP, CDP-star luminescence, 1 M DEA, 30 min; active compounds read high; 0 = EDTA background, 1 = DMSO-only activity;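 active = activation factor at least 2 at 20 µM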
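Dosing: 20 µM single point. System: human TNAP. Amount: TNAP 1/800 final. Incubation: 30 min, room temperature. Read-out: TNAP activation factor scaled between EDTA and DMSO control wells. Signal: luminescence from CDP-star hydrolysis. Medium: 1 M DEA, pH 9.8, Mg2+, Zn2+. Control set: EDTA negative control, DMSO positive control.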
S1P4 antagonist = blocks the human S1P4 receptor; O95977; S1P4-expressing cells, antagonist mode, reporter read-out; inhibition, % at 4.98 µM; 220,000 compounds, 0.26% hits; AID 1510; in the data active = inhibition above about 29%;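 also: 0% = wells stimulated with agonist and 100% = vehicle wells without agonist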
Target sequence (O95977 whole entry, looked up): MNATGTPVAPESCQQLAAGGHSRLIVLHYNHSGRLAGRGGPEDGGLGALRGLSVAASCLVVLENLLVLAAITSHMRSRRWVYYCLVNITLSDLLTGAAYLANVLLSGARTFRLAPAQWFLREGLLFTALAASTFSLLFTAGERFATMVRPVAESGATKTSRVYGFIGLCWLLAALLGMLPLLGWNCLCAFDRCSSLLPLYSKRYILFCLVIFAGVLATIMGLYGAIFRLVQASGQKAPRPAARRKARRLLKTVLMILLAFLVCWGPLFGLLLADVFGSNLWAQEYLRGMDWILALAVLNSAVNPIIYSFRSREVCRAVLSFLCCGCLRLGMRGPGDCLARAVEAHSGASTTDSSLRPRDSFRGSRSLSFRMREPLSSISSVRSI
S1P3 antag-1 = antagonists of human S1P3 receptor. inhibition, % at 4.98 µM. 170,000 compounds, 0.27% hits. Q99500. CHO S1P3 NFAT-BLA reporter, FRET fluorescence, antagonist mode;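 active = inhibition above the plate cutoff, the mean inhibition of test wells on that plate plus 3 SD, cut at about 28% in these data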;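 also: cells challenged with S1P at its EC80 of 0.8 µM; blue over green emission ratio from cleaved BLA substrate after 4 h stimulation; 0% = S1P-stimulated wells and 100% = unstimulated DMSO-only wells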
TNAP inh hi DEA = TNAP (human) inhibition, high acceptor. purified TNAP, CDP-star luminescence, 1 M DEA. 200,000 compounds, 0.03% hits. inhibition, % at 20 µM;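 active = over 50% inhibition of tissue-nonspecific alkaline phosphatase at 20 µM in the single-dose screen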;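 also: plate controls were DMSO wells for no effect and EDTA-quenched wells as full inhibition for full effect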
TNAP inh noacc = inhibitors of human TNAP without phosphate acceptor. purified TNAP, CDP-star luminescence, 30 min. inhibition, % at 20 µM. 200,000 compounds, 0.26% hits;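 active = tissue-nonspecific alkaline phosphatase inhibition above about 50% at 20 µM in the single-dose screen, limit read from the data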;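 also: 0% = DMSO negative control and 100% = EDTA positive control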
S1P4 ag = agonists of human S1P4 receptor; O95977; S1P4-expressing cell line, agonist reporter assay; activation, % at 4.98 µM; 220,000 compounds, 0.35% hits; AID 1509; in the data active = activation above about 11%;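 also: 0% = DMSO vehicle and 100% = reference agonist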
S1P3 antag-2 = confirmation of human S1P3 receptor antagonists; shares compounds with S1P3 antag-1; 240 compounds, 30% hits; CHO S1P3 NFAT-BLA reporter, FRET, antagonist mode; inhibition, % at 4.98 µM;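 active = inhibition above the hit threshold that was computed for the earlier primary screen, cut at about 30% in these data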;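 also: 0% = S1P-stimulated wells and 100% = unstimulated DMSO-only wells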
* = called active by the depositor; . = not tested or not shown. In the library only some 1.1% were active in any assay of this set; here they are far more common.

SMILES	TNAP act hi DEA	S1P4 antagonist	S1P3 antag-1	TNAP inh hi DEA	TNAP inh noacc	S1P4 ag	S1P3 antag-2
CCc1ccc(NC(=O)C(CC)c2ccccc2)cc1 (configuration not stated)	0.9	-10	29*	6	-2	-1	22
CO/N=C/C(=N\Nc1cc(OC)cc(OC)c1)C(=O)c1ccccc1	1	7	-7	3	-2	1	.
COc1ccc(C(=O)NCc2ccc(-n3cccc3)cc2)cc1OC	1	-2	41*	-2	-7	1	-15
CCCCNC(=O)CS(=O)Cc1nc(-c2ccc(C)cc2)oc1C (configuration not stated)	1.1	-5	-20	-6	-15	1	.
C1=C(CCNc2ncnc3c2[nH]c2ccccc23)CCCC1	1.1	-14	41*	-6	-77	3	28
CCC(C)(C)C1CCc2c(sc(N)c2C(N)=O)C1 (configuration not stated)	1	-11	38*	-1	-26	1	-3
C=CCn1c(O)c(C=Nc2ccc(CN3CCCCC3)cc2)c(=O)[nH]c1=S	.	-18	42*	.	.	0	-6
CC12CCC(C(=O)NCc3ccc(F)cc3)(OC1=O)C2(C)C (configuration not stated)	1.1	-8	-10	-6	-12	0	.
O=S(=O)(c1ccc(NC(=S)N/N=C/c2c3ccccc3cc3ccccc23)cc1)N1CCOCC1	1	7	-2	1	1	-1	.
O=C(Nc1ccc(F)cc1F)c1c(C(F)(F)F)ccnc1Oc1ccc(Cl)cc1	.	-1	44*	.	.	-2	55*
O=C(c1cc2cccc([N+](=O)[O-])c2oc1=O)N1CCOCC1	.	-14	7	.	.	1	.
c1ccc(C2CC(c3cccs3)=NN2c2ccccc2)cc1 (configuration not stated)	.	2	5	.	.	11	.
Cc1cc(C(=O)OC(C(=O)Nc2ccc(C)c(Cl)c2)c2ccccc2)c(C)o1 (configuration not stated)	1.1	1	53*	-8	-9	0	40*
CCc1ccc(C(=O)CSc2n[nH]c(-c3ccncc3)n2)cc1	1	-7	.	-4	6	-1	.
Cn1nc(-c2ccccn2)nc2c(=O)n(C)c(=O)nc1-2	.	104*	81*	.	.	1	90*
Cc1ccc(NC(=O)C(OC(=O)c2ccccc2Cl)c2ccccc2)cc1Cl (configuration not stated)	1	-16	29*	-2	-5	2	40*
COc1ccc(C(=O)NC(Nc2ccc(C)cc2)C(Cl)(Cl)Cl)cc1 (configuration not stated)	1	-20	44*	1	-13	-1	58*
O=C1c2ccccc2C(=O)N1c1n[nH]c(CCc2ccccc2)n1	1	-18	-4	0	57*	-1	.
Cc1cccc2sc(NC(=O)C3c4ccccc4Oc4ccccc43)nc12	1	-8	.	-2	-7	-2	.
CCc1ccc(NC(=O)C(C)n2nc(C)c([N+](=O)[O-])c2C)cc1 (configuration not stated)	1.1	9	-24	-6	-15	-2	.
CC(=O)NC(CC(=O)NCCN1C(=O)S/C(=C\c2ccccc2)C1=O)c1ccccc1 (configuration not stated)	.	6	-1	.	.	0	.
Cc1ccc(Oc2ccc(C=O)cn2)cc1	1.1	-19	34*	-6	-14	-1	-19
Cc1ccc(C(=O)Nc2ccnc(-c3cccnc3)n2)cc1	1	25	-12	2	2	1	.
Clc1ccccc1C1=CC(c2ccco2)n2ncnc2N1 (configuration not stated)	.	0	32*	.	.	0	7
CC(C)(C)c1ccc(CNc2ccc([N+](=O)[O-])cn2)cc1	1.1	-12	30*	-6	-5	-2	15
SMILES	TNAP act hi DEA	S1P4 antagonist	S1P3 antag-1	TNAP inh hi DEA	TNAP inh noacc	S1P4 ag	S1P3 antag-2
CCN(Cc1cc(=O)n2ccsc2n1)Cc1nc2ccccc2c(=O)[nH]1	1	-3	-9	-2	-60	-1	.
OCCNCCCOc1cc(Cl)ccc1Cl	1	2	36*	-2	-8	2	-9
Cc1cc(C)c2c(-n3cccc3)nn(C)c2n1	1	-2	.	-4	-2	1	.
CCc1nc2cc3sc(CC)nc3cc2s1	1	-16	-1	-1	-11	0	.
CC(OCC(O)CN(C)Cc1nc2ccccc2c(=O)[nH]1)c1ccc(Cl)cc1 (configuration not stated)	1	7	-6	-4	-87	0	.
FC(F)(F)c1cccc(NC(=S)NC(c2ccccc2)c2ccccc2)c1	1	5	45*	-3	-38	4	49*
Cc1cc(C)nc(SCc2ccc(C(=O)N/N=C/c3ccco3)cc2)n1	1	-9	-3	-3	-29	1	.
COc1cccc(CNC(=O)CSc2ccc(-c3ccncc3)nn2)c1	0.9	3	-13	6	0	-1	.
O=C(Nc1nccs1)c1cc2cc(Cl)ccc2oc1=O	.	-9	1	.	.	0	.
Cc1cc(C(=O)NCC23CC4CC(CC(C4)C2)C3)c(C)o1	1.1	-13	13	-7	-11	0	.
CC(=O)c1c(C)[nH]c(C(=O)NC(C)c2ccccc2)c1C (configuration not stated)	1	-5	38*	2	-7	-3	-11
c1ccc2c(c1)OCC(CNc1ncnc3sccc13)O2 (configuration not stated)	1	-14	43*	-1	-17	-1	26
O=C(NCc1ccco1)C(=S)N1CCCCC1	1.1	3	28*	-8	-13	2	-10
COc1cccc(NC(C)C(=O)Nc2cc([N+](=O)[O-])ccc2Cl)c1 (configuration not stated)	1	-8	0	-4	-11	0	.
CCOC(=O)N1CCC(N(CCN(C)C)C(=S)Nc2cc(Cl)cc(Cl)c2)CC1	1.1	2	29*	-8	-5	1	9
COc1cccc(CNC(=S)NC2CCCC2)c1	1	0	-21	-3	-8	1	.
COc1cc(NC(=O)CN2C(=O)CN(C)C2=O)c(C)cc1[N+](=O)[O-]	1	-1	-13	1	-7	0	.
Cc1c(Cl)cn2c(=O)cc(CN(C)Cc3nc4ccccc4c(=O)[nH]3)nc2c1Cl	1	-14	34*	-3	-8	1	-14
CCCCNC(=O)COC(=O)c1c2c(nc3ccccc13)/C(=C/c1cccs1)CC2	1	-27	37*	4	2	2	25
